Test results reported in ChEMBL document CHEMBL1938287, “Design and synthesis of inhaled p38 inhibitors for the treatment of chronic obstructive pulmonary disease” (J Med Chem, 2011).
In brackets after ≈: the same amount, converted by molar mass.

What was measured:
[1] = Metabolic stability in human liver microsomes; assay type: ADME, Microsome; conditions: read-out: Stability
[2] = Metabolic stability in human liver microsomes assessed as phase II glucuronidation in the presence of uridine diphosphate glucuronic acid and absence of NADPH; assay type: ADME, Microsome; conditions: read-out: Stability
Summary of the method: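 Human liver microsomes incubated with the cofactor UDPGA and without NADPH, to assess phase II glucuronidation.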

[3] = Volume of distribution at steady state in rat at 1 mg/kg, iv; assay type: ADME, organism-based; set-up: dose 1 mg/kg, route intravenous; conditions: in vivo, read-out: Vdss
[4] = Clearance in rat at 1 mg/kg, iv; assay type: ADME, organism-based; set-up: dose 1 mg/kg, route intravenous; conditions: in vivo
Summary of the method: (§1)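 Intravenous pharmacokinetics in rats from a 1 mg/kg dose; blood sampled.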

[5] = Oral bioavailability in rat at 3 mg/kg; assay type: ADME, organism-based; conditions: in vivo
Summary of the method: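 Oral pharmacokinetics in rats from a 3 mg/kg dose.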

Rattus norvegicus = species on record: Rattus norvegicus; assay: Unbound clearance in rat; assay type: ADME, organism-based; conditions: in vivo
[6] = Intrinsic clearance in rat liver microsomes; assay type: ADME, Microsome; conditions: read-out: CLH
[7] = Half life in rat at 1 mg/kg, iv; assay type: ADME, organism-based; set-up: dose 1 mg/kg, route intravenous; conditions: in vivo; summary of the method: as §1
[8] = Solubility in simulated lung fluid; assay type: physicochemical
[9] = Aqueous solubility of the compound; assay type: physicochemical
[10] = Half life in dog at 0.5 mg/kg, iv; assay type: ADME, organism-based, Canis lupus familiaris; set-up: dose 0.5 mg/kg, route intravenous; conditions: in vivo
Summary of the method: (§2)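 Intravenous pharmacokinetics in dogs from a 0.5 mg/kg dose; blood sampled.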

[11] = Clearance in dog at 0.5 mg/kg, iv; assay type: ADME, organism-based, Canis lupus familiaris; set-up: dose 0.5 mg/kg, route intravenous; conditions: in vivo; summary of the method: as §2
Liver microsomes [12] = assay: Drug metabolism in rat liver microsomes; assay type: ADME, Microsome
[13] = Drug metabolism in dog liver microsomes; assay type: ADME, Canis lupus familiaris, Microsome
Liver microsomes [14] = assay: Drug metabolism in human liver microsomes; assay type: ADME, Microsome
[15] = Dissociation constant, pKa of the compound; assay type: physicochemical
[16] = Volume of distribution at steady state in dog at 0.5 mg/kg, iv; assay type: ADME, organism-based, Canis lupus familiaris; set-up: dose 0.5 mg/kg, route intravenous; conditions: in vivo, read-out: Vdss
[17] = Oral bioavailability in rat at 0.5 mg/kg; assay type: ADME, organism-based; conditions: in vivo
Summary of the method: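 Oral pharmacokinetics in rats from a 0.5 mg/kg dose; blood sampled.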

Canis familiaris = species on record: Canis familiaris; assay: Unbound clearance in dog; assay type: ADME, organism-based, Canis lupus familiaris; conditions: in vivo
[18] = Lipophilicity, log D of the compound; assay type: physicochemical; conditions: octanol/water

SMILES	microsomal CLint [1] [µL/min/mg]	microsomal CLint [2] [µL/min/mg]	other results
CC(C)c1nnc2ccc(Sc3ccccc3CNC(=O)Nc3cc(C(C)(C)C)nn3-c3ccccc3)cn12	> 320		
CSC(C)(C)c1cc(NC(=O)NCc2ccccc2Sc2ccc3nnc(C(C)C)n3c2)n(-c2ccccc2)n1	> 320	1.7	
CC(C)c1nnc2ccc(Sc3ccccc3CNC(=O)Nc3cc(C(C)(C)C)nn3-c3cccc(O)c3)cn12	385		
CC(C)c1nnc2ccc(Sc3ccccc3CNC(=O)Nc3cc(C(C)(C)C)nn3-c3ccc(O)cc3)cn12	196		
CSC(C)(C)c1cc(NC(=O)NCc2ccccc2Sc2ccc3nnc(C(C)C)n3c2)n(-c2cccc(O)c2)n1	> 440	2	Vd [3]: 0.9 L/kg; clearance [4]: 77 mL/min/kg; bioavailability [5]: < 5%; CL free (Rattus norvegicus): > 9600 mL/min/kg; microsomal CLint [6]: 200 µL/min/mg; half-life [7]: 1 h
CC(C)c1nnc2ccc(Sc3ccccc3CNC(=O)Nc3cc(C(C)(C)C)nn3-c3ccc(O)c(Cl)c3)cn12	> 287	155	
CC(C)c1nnc2ccc(Sc3ccccc3CNC(=O)Nc3cc(C(C)(C)C)nn3-c3ccc(Cl)c(O)c3)cn12	303	66	
Cc1ccc(-n2nc(C(C)(C)C)cc2NC(=O)NCc2ccccc2Sc2ccc3nnc(-c4ccccc4O)n3c2)cc1	279		
Cc1cccc(-n2nc(C(C)(C)C)cc2NC(=O)NCc2ccccc2Sc2ccc3nnc(-c4cccc(Cl)c4O)n3c2)c1	126	41	
CSCC(C)(C)c1cc(NC(=O)NCc2ccccc2Sc2ccc3nnc(-c4ccccc4O)n3c2)n(-c2ccccc2)n1	> 440	27	
Cc1ccc(-n2nc(C(C)(C)C)cc2NC(=O)NCc2ccccc2Sc2ccc3nnc(-c4cc(O)ccc4Cl)n3c2)cc1	> 440	43	
Cc1ccc(-n2nc(C(C)(C)C)cc2NC(=O)NCc2ccccc2Sc2ccc3nnc(-c4ccc(O)cc4Cl)n3c2)cc1	132		
CSc1ccccc1-c1nnc2ccc(Sc3ccccc3CNC(=O)Nc3cc(C(C)(C)C)nn3-c3cccc(O)c3)cn12	304	11	
CC(C)(C)c1cc(NC(=O)NCc2ccccc2Sc2ccc3nnc(-c4ccccc4O)n3c2)n(-c2cccc(OCCO)c2)n1	> 287	8	solubility [8]: 1 µg/mL (≈ 1.54 µM)
CC(C)(C)c1cc(NC(=O)NCc2ccccc2Sc2ccc3nnc(-c4ccccc4OCCO)n3c2)n(-c2cccc(O)c2)n1	> 320		
CC(C)(C)c1cc(NC(=O)NCc2ccccc2Sc2ccc3nnc(-c4cc(O)ccc4Cl)n3c2)n(-c2cccc(OCCO)c2)n1	> 285	53	
CSCC(C)(C)c1cc(NC(=O)NCc2ccccc2Sc2ccc3nnc(-c4cc(O)ccc4Cl)n3c2)n(-c2cccc(OCCO)c2)n1	> 216	47	
CC(C)(C)c1cc(NC(=O)NCc2ccccc2Sc2ccc3nnc(-c4ccccc4OCCO)n3c2)n(-c2ccc(O)c(Cl)c2)n1	202	130	
CC(C)(C)c1cc(NC(=O)NCc2ccccc2Sc2ccc3nnc(-c4ccccc4OCCO)n3c2)n(-c2ccc(Cl)c(O)c2)n1	232	70	
CSCC(C)(C)c1cc(NC(=O)NCc2ccccc2Sc2ccc3nnc(-c4ccccc4OCCO)n3c2)n(-c2ccc(O)c(Cl)c2)n1	> 440	310	
CC(C)(C)c1cc(NC(=O)NCc2ccccc2Sc2ccc3nnc(-c4ccccc4OCCO)n3c2)n(-c2ccc(O)c(F)c2)n1	> 440		
CC(C)(C)c1cc(NC(=O)NCc2ccccc2Sc2ccc3nnc(-c4ccccc4SCCO)n3c2)n(-c2cccc(O)c2)n1	> 440	4	
CSCC(C)(C)c1cc(NC(=O)NCc2ccccc2Sc2ccc3nnc(-c4ccccc4SCCO)n3c2)n(-c2ccc(O)c(Cl)c2)n1		264	
C[C@@H]1C[C@H]2[C@@H]3C[C@H](F)C4=CC(=O)C=C[C@]4(C)[C@@]3(F)[C@@H](O)C[C@]2(C)[C@@]1(O)C(=O)SCF [FLUTICASONE]			solubility [8]: 0.5 µg/mL (≈ 1.12 µM)
CC(C)(C)c1cc(NC(=O)NCc2ccccc2Sc2ccc3nnc(-c4ccccc4SCCO)n3c2)n(-c2ccc(O)c(Cl)c2)n1 [PF-03715455]	> 347	205	solubility [9]: < 100 µg/mL; Vd [3]: 0.19 L/kg; clearance [4]: 33.8 mL/min/kg; half-life [10]: 0.5 h; clearance [11]: 13.1 mL/min/kg; Drug metabolism (Liver microsomes [12]): Active; CL free (Rattus norvegicus): 33000 mL/min/kg; Drug metabolism [13]: Active; Drug metabolism (Liver microsomes [14]): Active; pKa [15]: 7.45; Vd [16]: 0.06 L/kg; bioavailability [17]: < 5%; CL free (Canis familiaris): 15000 mL/min/kg; logD [18]: > 4.1; half-life [7]: 1 h
